Data reported in PMC3087843 (Nature structural & molecular biology, 2011).

Tests used:
[1] = target: T1, human ERAP1 (Homo sapiens, UniProt Q9NZ08, G346D/G514D/K528R/Q730E); assay: Activation of L-AMC hydrolysis by ERAP1 in the presence of peptides; format: biochemical; settings: 100 μM L-AMC, 0–70 μM peptide, 0.87 μg ml^–1 ERAP1, 37°C (Fig. 6c,d)
[2] = target: T1, human ERAP1; assay: Peptide trimming assay; format: biochemical; settings: 150 μM peptide, 3.5 μg ml^–1 ERAP1, 37°C, 50 mM Tris-HCl pH 7.8, 0.25 g L^–1 BSA, C18 RP-HPLC (Fig. 4a)
In short: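 Human ERAP1 (allelic variant) was baculovirus-expressed, Ni-NTA purified and treated with carboxypeptidase A at room temperature in PBS. Substrates were HPLC-purified synthetic peptides with mass confirmed by MS. Reactions were stopped with 0.6% (v/v) TFA, and the supernatant was run on C18 RP-HPLC with an acetonitrile gradient in 0.03% (v/v) TFA. Percent substrate cleaved was taken from integrated peak areas.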

T1 sequence (Q9NZ08 whole entry G346D/G514D/K528R/Q730E): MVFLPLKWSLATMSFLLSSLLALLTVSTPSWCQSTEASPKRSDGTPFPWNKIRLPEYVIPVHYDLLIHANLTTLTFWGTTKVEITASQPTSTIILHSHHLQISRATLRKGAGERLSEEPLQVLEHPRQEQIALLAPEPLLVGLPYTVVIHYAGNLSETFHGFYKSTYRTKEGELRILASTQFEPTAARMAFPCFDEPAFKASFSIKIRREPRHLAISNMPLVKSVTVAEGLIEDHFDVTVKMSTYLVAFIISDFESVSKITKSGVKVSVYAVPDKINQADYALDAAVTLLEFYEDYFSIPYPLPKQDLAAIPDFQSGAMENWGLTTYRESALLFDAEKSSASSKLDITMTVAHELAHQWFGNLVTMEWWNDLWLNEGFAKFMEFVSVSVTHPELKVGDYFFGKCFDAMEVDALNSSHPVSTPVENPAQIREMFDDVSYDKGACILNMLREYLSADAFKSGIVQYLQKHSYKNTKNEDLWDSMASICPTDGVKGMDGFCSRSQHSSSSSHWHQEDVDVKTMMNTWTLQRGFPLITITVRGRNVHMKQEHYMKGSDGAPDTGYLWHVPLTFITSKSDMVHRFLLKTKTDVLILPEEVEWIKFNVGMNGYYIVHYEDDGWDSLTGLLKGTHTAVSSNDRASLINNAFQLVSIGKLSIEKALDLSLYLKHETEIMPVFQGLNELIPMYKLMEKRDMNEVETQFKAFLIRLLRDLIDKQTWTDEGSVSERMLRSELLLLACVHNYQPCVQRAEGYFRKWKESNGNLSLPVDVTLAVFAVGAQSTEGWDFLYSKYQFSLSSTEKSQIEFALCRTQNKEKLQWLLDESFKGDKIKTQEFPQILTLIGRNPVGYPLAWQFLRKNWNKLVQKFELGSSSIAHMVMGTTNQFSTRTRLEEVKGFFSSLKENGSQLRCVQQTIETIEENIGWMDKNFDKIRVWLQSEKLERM

| Substance | Activation of ERAP1 hydrolysis of L-AMC by increasing peptide concentrations [1] | ERAP1 processing of SIINFEKL length variants [2] |
| --- | --- | --- |
| FEKL |  | not long enough to be processed efficiently |
| SIINFEKL [reference compound] |  | not long enough to be processed efficiently |
| INFEKL |  | not processed appreciably |
| QLESIINFEKL |  | processed efficiently |
| LVAFKARAF [L-peptide] | activated |  |

More lines, main results first:

| Activation of ERAP1 hydrolysis of L-AMC by increasing peptide concentrations [1] | Substance | ERAP1 processing of SIINFEKL length variants [2] |
| --- | --- | --- |
| activated | L(N-Me)VAFKARAF [L^Me] |  |
| did not activate | R(N-Me)VAEAAFAE |  |
